pIC50: −log10 of the molar value. Calls of active or inactive are those of the source. The rule behind the calls is not given here.
Key:
HCT-116 [1] = assay: Effect on micronucleation in human HCT116 up to 50 uM; assay type: functional, cell-based
In short: (§1)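 Cell-based screen for disruption of interphase and mitotic microtubules, tested at concentrations up to 50 µM; scored for microtubule density, bundling, circular mitotic spindles, micronucleation and other nuclear changes.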

[2] = Cytotoxicity against human H116 cells at 100 ug/disk by disk diffusion method; assay type: functional
In short: (§2)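 Soft agar colony formation assay with compound applied by disk diffusion; cell lines: murine L1210 leukemia and C38 colon, human HCT-116 colon, H-125 lung, CEM leukemia, normal hematopoietic CFU-GM. Differential cytotoxicity given as zone-unit differential between a solid tumor line and leukemia (ΔSL) or normal cells (ΔSN).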

HCT-116 [3] = assay: Formation of circular mitotic spindles in human HCT116 up to 50 uM; assay type: functional, cell-based; in short: as §1
[4] = Cytotoxicity against human H125 cells at 100 ug/disk by disk diffusion method; assay type: functional; in short: as §2
L1210 [5] = assay: Cytotoxicity against mouse L1210 cells at 100 ug/disk by disk diffusion method; assay type: functional; in short: as §2
HCT-116 [6] = assay: Cytotoxicity against human HCT116 cells after 72 hrs by trypan blue viable cell count; conditions: HCT-116, 72 h
HCT-116 [7] = assay: Increase in microtubule density in human HCT116 up to 50 uM; assay type: functional, cell-based; in short: as §1
MDA-MB-435 = assay: Cytotoxicity against human MDA-MB-435 cells after 48 hrs by SRB assay; conditions: MDA-MB-435, 48 h
MC-38 [8] = assay: Cytotoxicity against mouse C38 cells at 100 ug/disk by disk diffusion method; assay type: functional; in short: as §2
L1210 [9] = assay: Cytotoxicity against mouse L1210 cells at 30 ug/disk by disk diffusion method; assay type: functional; in short: as §2
MC-38 [10] = assay: Cytotoxicity against mouse C38 cells at 30 ug/disk by disk diffusion method; assay type: functional; in short: as §2
[11] = Cytotoxicity against human H116 cells at 30 ug/disk by disk diffusion method; assay type: functional; in short: as §2
[12] = Cytotoxicity against human H125 cells at 30 ug/disk by disk diffusion method; assay type: functional; in short: as §2
[13] = Cytotoxicity against human CFU-GM cells at 30 ug/disk by disk diffusion method; assay type: cell-based; in short: as §2
MC-38 [14] = assay: Cytotoxicity against mouse C38 cells at 60 ug/disk by disk diffusion method; assay type: functional
In short: (§3)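 Disk diffusion soft agar colony formation assay using solid tumor lines (murine colon C38, human colon HCT-116, human lung H125), leukemia lines (murine L1210, human CEM) and normal CFU-GM cells. Results are inhibition zones in zone units. Differential cytotoxicity is the zone difference between solid tumor and leukemia cells (ΔSL) or normal cells (ΔSN).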

[15] = Cytotoxicity against human H116 cells at 60 ug/disk by disk diffusion method; assay type: functional; in short: as §3
L1210 [16] = assay: Cytotoxicity against mouse L1210 cells at 60 ug/disk by disk diffusion method; assay type: functional; in short: as §3
[17] = Cytotoxicity against human H125 cells at 60 ug/disk by disk diffusion method; assay type: functional; in short: as §3
L1210 [18] = assay: Cytotoxicity against mouse L1210 cells at 40 ug/disk by disk diffusion method; assay type: functional; in short: as §2
[19] = Cytotoxicity against human H125 cells at 40 ug/disk by disk diffusion method; assay type: functional; in short: as §2
[20] = Cytotoxicity against human H116 cells at 40 ug/disk by disk diffusion method; assay type: functional; in short: as §2
CCRF-CEM [21] = assay: Cytotoxicity against human CEM cells at 40 ug/disk by disk diffusion method; assay type: functional; in short: as §2
MC-38 [22] = assay: Cytotoxicity against mouse C38 cells at 40 ug/disk by disk diffusion method; assay type: functional; in short: as §2
[23] = Cytotoxicity against human CFU-GM cells at 40 ug/disk by disk diffusion method; assay type: cell-based; in short: as §2
HCT-116 [24] = assay: Antitumor activity against HCT116 bearing SCID mice at 25 mg/kg bolus iv after 11 days relative to control; assay type: functional, Homo sapiens
In short: (§4)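 SCID mice were implanted subcutaneously with 10^6 HCT-116 cells and pooled, 5 per group. Dosing started 3 days after inoculation: daily iv tail-vein bolus for 5 days, 0.25 mL of 1 or 2 mg/mL (about 12.5 or 25 mg/kg/day) in DMSO/cremophor/propylene glycol/saline vehicle. Tumor weight and body weight were followed to day 30, and %T/C was calculated versus untreated controls.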

HCT-116 [25] = assay: Abnormal circular mitotic spindles formation in human HCT116 cells at 2 to 20 uM; assay type: functional, cell-based
[26] = Cytotoxicity against human H125 cells at 9 ug/disk by disk diffusion method; assay type: functional; in short: as §3
[27] = Drug level in HCT116 bearing SCID mice plasma at 25 mg/kg, iv after 2 hrs; assay type: ADME, organism-based; parameters: dose 25 mg/kg, route intravenous; conditions: mouse
In short: (§5)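 SCID mice bearing subcutaneous HCT-116 tumors (~100 mg) got a single iv dose of 0.5 mg/mouse (25 mg/kg) in 0.25 mL. Vehicle: 10 mg/mL DMSO stock mixed 1:1 with cremophor/propylene glycol (60:40), then diluted 20-fold in saline. Plasma was taken from individual mice at 1, 15, 30 min and 1, 2, 6, 24 h. Drug was extracted by solid-phase extraction and measured by C18 HPLC with UV detection at 218 nm.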

[28] = Drug level in HCT116 bearing SCID mice plasma at 25 mg/kg, iv after 1 min; assay type: ADME, organism-based; parameters: dose 25 mg/kg, route intravenous; conditions: mouse; in short: as §5
HCT-116 [29] = assay: Survival of human HCT116 cells at 5 ng/mL after 168 hrs; assay type: functional; conditions: HCT-116, 168 h, read-out: Survival
In short: (§6)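 Clonogenic assay. HCT-116 cells were seeded at 200 to 20 000 per 60 mm dish in RPMI + 10% FBS, then given drug at 1 mg/mL and 10-fold dilutions. Exposure was 2 h or 24 h followed by drug-free medium, or continuous. Dishes were incubated 7 days and stained with methylene blue; colonies of ≥50 cells were counted and normalized to untreated control. Experiments were repeated to span 100–0.1% survival.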

[30] = Cytotoxicity against human CFU-GM cells at 9 ug/disk by disk diffusion method; assay type: cell-based; in short: as §3
[31] = Cytotoxicity against human H116 cells at 9 ug/disk by disk diffusion method; assay type: functional; in short: as §3
HCT-116 [32] = assay: Antitumor activity against HCT116 bearig SCID mouse assessed as tumor weight at 25 mg/kg, iv after 30 mins; assay type: functional, Homo sapiens
HCT-116 [33] = assay: Antitumor activity against HCT116 bearig SCID mouse assessed as tumor weight at 25 mg/kg, iv after 24 hrs; assay type: functional, Homo sapiens
HCT-116 [34] = assay: Formation of thick bundles of microtubule stabilization in human HCT116 cells at 20 uM; assay type: functional, cell-based
MC-38 [35] = assay: Cytotoxicity against mouse C38 cells at 36 ug/disk by disk diffusion method; assay type: functional; in short: as §3
HCT-116 [36] = assay: Cytotoxicity against human HCT116 cells assessed as cell kill at 10 ng/mL after 24 hrs; assay type: functional; in short: as §6
HCT-116 [37] = assay: Formation of thick bundles of microtubule stabilization in human HCT116 cells at 2 to 20 uM; assay type: functional, cell-based
HCT-116 [38] = assay: Antitumor activity against HCT116 bearing SCID mice at 12.5 mg/kg bolus iv after 9 days relative to control; assay type: functional, Homo sapiens; in short: as §4
[39] = Drug level in HCT116 bearing SCID mice plasma at 25 mg/kg, iv after 24 hrs; assay type: ADME, organism-based; parameters: dose 25 mg/kg, route intravenous; conditions: mouse; in short: as §5
HCT-116 [40] = assay: Increase in microtubule density in human HCT116 cells at 20 uM; assay type: functional, cell-based
CCRF-CEM [41] = assay: Cytotoxicity against human CEM cells at 36 ug/disk by disk diffusion method; assay type: functional; in short: as §3
L1210 [42] = assay: Cytotoxicity against mouse L1210 cells at 9 ug/disk by disk diffusion method; assay type: functional; in short: as §3
HCT-116 [43] = assay: Cytotoxicity against human HCT116 cells assessed as cell kill at 1.2 ng/mL after 168 hrs; assay type: functional; in short: as §6

Row | SMILES | Activity (HCT-116 [1]) | Activity (HCT-116 [3]) | pIC50 (HCT-116 [6]) | Activity (HCT-116 [7]) | pIC50 (MDA-MB-435) | Activity (L1210 [9]) | Activity (MC-38 [10]) | Activity [11] | Activity [12] | further results
1 | C=C1C[C@H](C)C[C@@H]2CC=C[C@@H](C/C=C\C(=O)O[C@H]3C[C@@H](O[C@H]3/C=C/[C@@H]3CC(C)=CC(=O)O3)[C@@H](O)[C@@H](O)C1)O2 [FIIJIANOLIDE D] | inactive | inactive | 5.72 | inactive | 4.67 | – | – | – | – | Activity [2]: 0 Zone units; Activity [4]: 0 Zone units; Activity (L1210 [5]): 0 Zone units; Activity (MC-38 [8]): 150 Zone units
2 | C=C1C[C@H](C)C[C@@H]2CC=C[C@@H](C/C=C\C(=O)O[C@H]3C[C@@H](O[C@H]3/C=C/[C@@H]3CC(C)=CCO3)[C@@H](O)[C@@H](O)C1)O2 [FIJIANOLIDE A] | – | – | 5.01 | – | 4.69 | 150 Zone units | 0 Zone units | 100 Zone units | 50 Zone units | –
3 | C=C1C[C@H](C)C[C@@H]2CC=C[C@@H](C/C=C\C(=O)O[C@H]3C[C@@H](O[C@H]3/C=C/[C@@H]3CC(C)=CC(O)O3)[C@@H](O)[C@@H](O)C1)O2 (stereo not given in full) [FIJIANOLIDE I] | inactive | inactive | < 4.30 | inactive | < 4.30 | 0 Zone units | 50 Zone units | 0 Zone units | 0 Zone units | –
4 | C=C1C[C@H](C)C[C@@H]2CC=C[C@@H](C/C=C\C(=O)O[C@H]([C@@H](O)/C=C/[C@@H]3C[C@@]4(C)O[C@H]4[C@@H](O)O3)C[C@@H]3O[C@H]3[C@@H](O)C1)O2 [FIJIANOLIDE G] | Active | Active | 4.85 | Active | 5.04 | 150 Zone units | 350 Zone units | 200 Zone units | 200 Zone units | Activity [13]: 100 Zone units
5 | C=C1C[C@H](C)C[C@@H]2CC=C[C@@H](C/C=C\C(=O)O[C@H]3C[C@@H](O[C@H]3/C=C/[C@@H]3C[C@@]4(C)O[C@H]4[C@@H](O)O3)[C@@H](O)[C@@H](O)C1)O2 [FIJIANOLIDE F] | inactive | inactive | < 4.30 | inactive | < 4.30 | – | – | – | – | Activity (MC-38 [14]): 0 Zone units; Activity [15]: 50 Zone units; Activity (L1210 [16]): 150 Zone units; Activity [17]: 100 Zone units
6 | C=C1C[C@H](C)C[C@@H]2CC=C[C@@H](C/C=C\C(=O)OC([C@@H](O)/C=C/[C@@H]3CC(C)=CC(=O)O3)C[C@@H]3O[C@H]3[C@@H](O)C1)O2 (stereo not given in full) [FIJIANOLIDE E] | Active | Active | 6.15 | Active | 5.89 | – | – | – | – | Activity (L1210 [18]): 350 Zone units; Activity [19]: 400 Zone units; Activity [20]: 500 Zone units; Activity (CCRF-CEM [21]): 550 Zone units; Activity (MC-38 [22]): 400 Zone units; Activity [23]: 500 Zone units
7 | C=C1C[C@H](C)C[C@@H]2CC=C[C@@H](C/C=C\C(=O)O[C@H]([C@@H](O)/C=C/[C@@H]3CC(C)=CCO3)C[C@@H]3O[C@H]3[C@@H](O)C1)O2 [FIJIANOLIDE B] | – | – | 8.52 | – | 8.15 | – | – | – | – | Activity (HCT-116 [24]): 11%; Activity (HCT-116 [25]): Active; Activity [26]: 250 Zone units; concentration at 2 h [27]: 1 µg/mL; concentration at 1 min [28]: 160 µg/mL; viability at 0.005 µg/mL (HCT-116 [29]): 0.01%; Activity [30]: 550 Zone units; Activity [31]: 700 Zone units; Activity (HCT-116 [32]): 4.7 µg/mg; Activity (HCT-116 [33]): 2.8 µg/mg; Activity (HCT-116 [34]): inactive; Activity (MC-38 [35]): 800 Zone units; Activity (HCT-116 [36]): 90%; Activity (HCT-116 [37]): Active; Activity (HCT-116 [38]): 80%; concentration at 24 h [39]: 200 µg/mL; Activity (HCT-116 [40]): Active; Activity (CCRF-CEM [41]): >1000 Zone units; Activity (L1210 [42]): 500 Zone units; Activity (HCT-116 [43]): 90%
8 | C=C1C[C@H](C)C[C@@H]2CC=C[C@@H](C/C=C\C(=O)O[C@H]3C[C@@H](O[C@H]3/C=C/[C@@H]3CC(C)=CC(OC)O3)[C@@H](O)[C@@H](O)C1)O2 (stereo not given in full) [FIJIANOLIDE H] | inactive | inactive | < 4.30 | inactive | < 4.30 | – | – | – | – | Activity (L1210 [18]): 0 Zone units; Activity [19]: 0 Zone units; Activity [20]: 0 Zone units; Activity (MC-38 [22]): 150 Zone units

Reference: ChEMBL document CHEMBL1148705, “Sponge-derived fijianolide polyketide class: further evaluation of their structural and cytotoxicity properties” (J Med Chem, 2007)
